From ChEMBL document CHEMBL1137078, “Carbamoylphosphonates, a new class of in vivo active matrix metalloproteinase inhibitors. 1. Alkyl- and cycloalkylcarbamoylphosphonic acids” (J Med Chem, 2004) come the findings set out here.

SMILES strings stand for the structures. The source made the active and inactive calls. The calls are words filed in the database; no cut-off is given here. A value given as a limit tells only on which side of the number the result lay.

One assay deals with Stromelysin-1 (Homo sapiens, UniProt P08254). Put plainly: In vitro inhibitory activity against recombinant matrix metalloprotease-3 was determined. The gist of the method:
(§1)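 Commercial recombinant MMP-1, -2, -3, -8 or -9 at four levels (1-50 ng) incubated 3 h with their respective substrates. Compounds at four to six concentrations (0.1-100 µM). Colorimetric change read on an ELISA reader. IC50 calculated from the kinetic data.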

A further assay has as its target T1, Interstitial collagenase (Homo sapiens, UniProt P03956).
T1 sequence (P03956 whole entry): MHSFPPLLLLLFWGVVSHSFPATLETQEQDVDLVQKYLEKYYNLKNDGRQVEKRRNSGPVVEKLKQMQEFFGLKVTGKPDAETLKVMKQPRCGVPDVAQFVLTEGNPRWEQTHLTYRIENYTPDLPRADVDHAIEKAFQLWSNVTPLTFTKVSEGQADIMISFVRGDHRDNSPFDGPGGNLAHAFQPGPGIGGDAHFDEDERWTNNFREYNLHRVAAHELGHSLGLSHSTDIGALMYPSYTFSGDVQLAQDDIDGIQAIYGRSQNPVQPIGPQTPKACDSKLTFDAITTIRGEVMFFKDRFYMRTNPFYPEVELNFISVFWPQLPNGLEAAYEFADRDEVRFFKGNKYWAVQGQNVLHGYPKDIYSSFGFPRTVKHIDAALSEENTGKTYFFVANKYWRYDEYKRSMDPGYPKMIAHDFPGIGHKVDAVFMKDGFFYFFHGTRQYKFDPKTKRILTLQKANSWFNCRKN
Put plainly: In vitro inhibitory activity against recombinant matrix metalloprotease-1 was determined. The gist of the method: as §1

In assay [1] the target is Matrix metalloproteinase-9 (Homo sapiens, UniProt P14780). Put plainly: In vitro inhibitory activity against recombinant matrix metalloprotease-9 was determined. The procedure, abridged: as §1
Assay [2] addresses 72 kDa type IV collagenase (Homo sapiens, UniProt P08253). Nature of the assay: In vitro inhibitory activity against recombinant matrix metalloprotease-2 was determined. The procedure, abridged:
as §1

A further assay addresses Neutrophil collagenase (Homo sapiens, UniProt P22894). Put plainly: In vitro inhibitory activity against recombinant matrix metalloprotease-8 was determined. The gist of the method: as §1
The subject of another assay is NIH3T3. Nature of the assay: In vitro inhibition of invasion of NIH 3T3 cells across the reconstituted basement membrane by the compound at 50 uM concentration in Boyden chamber chemoinvasion assay; Inactive. It is filed as functional, cell-based. The note with it: Mus musculus.
A further assay deals with B16-F10. Put plainly: Inhibition of lung metastasis formation after 3 weeks treatment with 50 mg/kg of compound in mice injected with 50000 B16F10 tumor cells into the tail vein. Format: functional. The settings on record: Mus musculus, 504 h. The procedure, abridged: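 Experimental metastasis in mice: 50 000 B16F10 melanoma cells injected into the tail vein. Compound given ip daily at 50 mg/kg for 3 weeks. Mice sacrificed at day 21, lungs fixed, and surface tumor foci counted. Value is % inhibition of lung metastasis formation.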

The species named for a further assay is Homo sapiens. Put plainly: In vitro inhibition of endothelial capillary tube formation by the compound at 50 uM concentration. It is filed as functional. The gist of the method:
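Endothelial cells plated on a thin Matrigel layer with angiogenic factor (bFGF/VEGF), incubated 4-6 h to form tubelike structures. Compounds added at 5 concentrations (100, 50, 25, 10, 5 µM). Tube formation quantified by image analysis. Value is % inhibition at 50 µM.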

Sequence of Stromelysin-1 (P08254 whole entry): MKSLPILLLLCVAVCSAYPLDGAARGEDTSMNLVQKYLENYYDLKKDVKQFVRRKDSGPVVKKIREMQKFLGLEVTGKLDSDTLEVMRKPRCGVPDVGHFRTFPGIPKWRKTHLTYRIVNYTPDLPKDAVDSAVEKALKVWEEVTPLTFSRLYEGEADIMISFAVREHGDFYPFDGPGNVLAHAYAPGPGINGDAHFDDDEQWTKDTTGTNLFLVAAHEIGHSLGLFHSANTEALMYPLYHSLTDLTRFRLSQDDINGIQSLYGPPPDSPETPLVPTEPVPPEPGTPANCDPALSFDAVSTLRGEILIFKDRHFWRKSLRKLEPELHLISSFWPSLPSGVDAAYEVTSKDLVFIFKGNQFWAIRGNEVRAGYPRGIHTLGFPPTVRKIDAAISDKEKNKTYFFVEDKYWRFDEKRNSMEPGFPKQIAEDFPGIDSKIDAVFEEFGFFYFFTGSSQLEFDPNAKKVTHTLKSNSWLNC
Sequence of 72 kDa type IV collagenase (P08253 whole entry): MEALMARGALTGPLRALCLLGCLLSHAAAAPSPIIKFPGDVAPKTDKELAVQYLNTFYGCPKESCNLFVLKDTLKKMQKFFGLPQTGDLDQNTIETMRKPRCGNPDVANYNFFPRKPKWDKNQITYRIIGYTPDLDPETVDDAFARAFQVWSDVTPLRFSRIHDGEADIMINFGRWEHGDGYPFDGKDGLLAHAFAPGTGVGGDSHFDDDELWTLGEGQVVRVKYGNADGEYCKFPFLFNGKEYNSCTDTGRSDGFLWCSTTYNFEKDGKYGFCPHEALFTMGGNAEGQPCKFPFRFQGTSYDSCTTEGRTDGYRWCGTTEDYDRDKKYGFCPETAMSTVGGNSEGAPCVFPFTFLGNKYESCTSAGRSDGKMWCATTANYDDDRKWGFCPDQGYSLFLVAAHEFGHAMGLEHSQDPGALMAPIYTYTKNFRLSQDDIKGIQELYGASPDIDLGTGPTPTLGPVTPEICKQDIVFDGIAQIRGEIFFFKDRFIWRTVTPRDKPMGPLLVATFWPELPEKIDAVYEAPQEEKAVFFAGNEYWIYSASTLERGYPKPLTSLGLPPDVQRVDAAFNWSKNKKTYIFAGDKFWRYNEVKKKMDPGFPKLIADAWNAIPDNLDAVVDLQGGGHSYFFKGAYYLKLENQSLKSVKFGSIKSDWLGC
Sequence of Neutrophil collagenase (P22894 whole entry): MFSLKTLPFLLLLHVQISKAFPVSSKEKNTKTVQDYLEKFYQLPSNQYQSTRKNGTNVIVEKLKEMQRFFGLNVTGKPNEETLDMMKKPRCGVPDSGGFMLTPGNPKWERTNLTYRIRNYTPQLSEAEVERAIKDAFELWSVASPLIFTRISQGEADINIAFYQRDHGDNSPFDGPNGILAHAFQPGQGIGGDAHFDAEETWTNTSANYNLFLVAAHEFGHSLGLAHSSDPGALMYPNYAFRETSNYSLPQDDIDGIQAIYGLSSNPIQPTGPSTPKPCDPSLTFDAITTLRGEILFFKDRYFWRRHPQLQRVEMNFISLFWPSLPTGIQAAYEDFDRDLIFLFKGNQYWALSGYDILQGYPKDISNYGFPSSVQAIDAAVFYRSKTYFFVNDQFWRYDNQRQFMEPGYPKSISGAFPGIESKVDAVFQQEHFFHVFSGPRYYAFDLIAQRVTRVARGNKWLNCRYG
Sequence of Matrix metalloproteinase-9 (P14780 whole entry): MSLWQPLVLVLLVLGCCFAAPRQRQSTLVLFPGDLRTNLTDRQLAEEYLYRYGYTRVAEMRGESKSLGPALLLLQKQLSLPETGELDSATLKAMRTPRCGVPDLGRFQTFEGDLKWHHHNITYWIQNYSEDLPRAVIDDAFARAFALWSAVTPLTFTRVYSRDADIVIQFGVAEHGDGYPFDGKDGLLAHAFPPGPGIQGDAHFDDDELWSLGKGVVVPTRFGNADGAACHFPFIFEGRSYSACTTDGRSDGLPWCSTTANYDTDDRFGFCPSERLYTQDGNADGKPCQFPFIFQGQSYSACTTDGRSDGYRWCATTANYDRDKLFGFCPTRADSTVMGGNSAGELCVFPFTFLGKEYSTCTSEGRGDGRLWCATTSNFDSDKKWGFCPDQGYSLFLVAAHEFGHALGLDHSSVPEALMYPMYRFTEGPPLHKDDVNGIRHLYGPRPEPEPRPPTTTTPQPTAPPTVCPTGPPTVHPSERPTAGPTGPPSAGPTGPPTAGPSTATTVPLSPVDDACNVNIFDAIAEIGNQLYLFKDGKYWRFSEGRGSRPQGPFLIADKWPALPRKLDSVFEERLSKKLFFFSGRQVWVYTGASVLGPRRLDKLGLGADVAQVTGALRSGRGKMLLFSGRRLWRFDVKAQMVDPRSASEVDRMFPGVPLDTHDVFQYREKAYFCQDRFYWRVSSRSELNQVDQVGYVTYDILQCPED

Turning to `CC(C)CNC(=O)P(=O)(O)O.NC1CCCCC1` [CYCLOHEXANAMINIUM HYDROGEN (ISOBUTYLAMINO)CARBONYLPHOSPHONATE], the IC50 (as a rule, the concentration needed to halve the response being measured) at Stromelysin-1 was over 100 µM; at Interstitial collagenase it was 40 µM; in assay [1] it was over 100 µM; in assay [2], over 100 µM; at Neutrophil collagenase, 1 µM. Besides, the inhibition – broadly, the share of the control response that was lost under treatment – in the assay with NIH3T3 was “inactive”.

For `O=C(NC1CCC1)P(=O)(O)O` [(CYCLOBUTYLAMINO)CARBONYLPHOSPHONIC ACID], 50 mg/kg produced 60% inhibition in vivo with B16-F10. Also, the IC50 is over 100 µM on Stromelysin-1; over 100 µM at Interstitial collagenase; over 100 µM in assay [1]; 0.15 µM in assay [2]; 0.04 µM at Neutrophil collagenase.

As to `O=C(NC1CCCCC1)P(=O)(O)O` [(CYCLOHEXYLAMINO)CARBONYLPHOSPHONIC ACID], the inhibition in vivo (as a rule, the percentage by which the read-out fell short of the control) at 50 mg/kg in the assay on B16-F10 amounted to 37%. The IC50 was 3 µM at Stromelysin-1, 0.1 µM on Interstitial collagenase, over 100 µM in assay [1] and over 100 µM at Neutrophil collagenase. For the same compound, in the assay filed under Homo sapiens, the inhibition is 50%.

In the assay with B16-F10, `O=C(NC1CCCC1)P(=O)(O)O` [(CYCLOPENTYLAMINO)CARBONYLPHOSPHONIC ACID] returned an inhibition in vivo at 50 mg/kg of 72%. Further, the IC50 on Stromelysin-1 was over 100 µM; at Interstitial collagenase it was 0.5 µM; in assay [1], over 100 µM; at Neutrophil collagenase it was over 100 µM. This compound displayed an inhibition in the assay listed under Homo sapiens of 70%.

Turning to `O=C(NC1CC1)P(=O)(O)O` [(CYCLOPROPYLAMINO)CARBONYLPHOSPHONIC ACID], the IC50 was over 100 µM at Stromelysin-1; over 100 µM at Interstitial collagenase; over 100 µM in assay [1]; 0.5 µM in assay [2]; 0.2 µM at Neutrophil collagenase.

For `O=C(N1CCCCC1)P(=O)(O)O`, the IC50 at Stromelysin-1 is 90 µM; on Interstitial collagenase it was 70 µM; in assay [1], 0.5 µM; in assay [2], 1 µM; at Neutrophil collagenase, over 100 µM. The inhibition result in the assay on NIH3T3 is “inactive”.

`O=C(NCC1CCCCC1)P(=O)(O)O` [CYCLOHEXYLMETHYLCARBAMOYLPHOSPHONIC ACID] returned an inhibition in vivo at 50 mg/kg in the assay on B16-F10 of 69%. Besides, the values for the IC50 on Stromelysin-1, on Interstitial collagenase and at Neutrophil collagenase were 1 µM, 30 µM and 80 µM, respectively. Besides, the inhibition in the assay listed under Homo sapiens came out at 53%.

Compound `CNC(=O)P(=O)(O)O` [(METHYLAMINO)CARBONYLPHOSPHONIC ACID] registered an inhibition in vivo at 50 mg/kg in the assay with B16-F10 of 55%. The IC50 at Stromelysin-1 is 90 µM; on Interstitial collagenase, over 100 µM; in assay [1], over 100 µM; in assay [2], 0.02 µM; at Neutrophil collagenase it was 20 µM.

In the case of `CC(C)CCNC(=O)P(=O)(O)O.NC1CCCCC1`, the half-maximal inhibitory concentration (IC50) on Stromelysin-1 is over 100 µM; at Interstitial collagenase, over 100 µM; in assay [1], over 100 µM; in assay [2] it was 30 µM; on Neutrophil collagenase, 50 µM. In addition, the inhibition result in the assay on NIH3T3 is “inactive”.

Turning to `CCC(C)NC(=O)P(=O)(O)O` (configuration not stated), the IC50 at Stromelysin-1 was 80 µM; on Interstitial collagenase, 40 µM; in assay [1] it was over 100 µM; in assay [2], 3 µM; on Neutrophil collagenase, over 100 µM. In the assay listed under Homo sapiens, this compound showed an inhibition of 20%.

Regarding `CCN(CC)C(=O)P(=O)(O)O` [(DIETHYLAMINO)CARBONYLPHOSPHONIC ACID], the IC50 was 30 µM on Stromelysin-1; 30 µM on Interstitial collagenase; over 100 µM in assay [1]; 1 µM in assay [2]; 70 µM at Neutrophil collagenase. In the assay with NIH3T3, the inhibition result is “inactive”.

Turning to `CCCNC(=O)P(=O)(O)O` [(PROPYLAMINO)CARBONYLPHOSPHONIC ACID], the IC50 on Stromelysin-1 was 50 µM; on Interstitial collagenase, 20 µM; in assay [1] it was 20 µM; in assay [2], 0.3 µM; on Neutrophil collagenase, over 100 µM.

For the compound `CCNC(=O)P(=O)(O)O` [(ETHYLAMINO)CARBONYLPHOSPHONIC ACID], the IC50 was found to be 100 µM on Stromelysin-1; 50 µM on Interstitial collagenase; 3 µM in assay [1]; 5 µM in assay [2]; 30 µM at Neutrophil collagenase.

On to `CCC(CC)NC(=O)P(=O)(O)O`, for which the IC50 on Stromelysin-1 is over 100 µM; at Interstitial collagenase it was 80 µM; in assay [1] it was over 100 µM; in assay [2], 3 µM; at Neutrophil collagenase it was 10 µM.

`CC(C)NC(=O)P(=O)(O)O` [(ISOPROPYLAMINO)CARBONYLPHOSPHONIC ACID] displayed an inhibition in vivo at 50 mg/kg with B16-F10 of 40%. Besides, the IC50 at Stromelysin-1 was over 100 µM; on Interstitial collagenase, 50 µM; in assay [1], 2 µM; in assay [2], 1 µM; on Neutrophil collagenase, 50 µM. In addition, the inhibition in the assay filed under Homo sapiens came out at 55%.

As for `CCCCNC(=O)P(=O)(O)O` [SODIUM HYDROGEN (BUTYLAMINO)CARBONYLPHOSPHONATE], the IC50 is over 100 µM on Stromelysin-1; 25 µM on Interstitial collagenase; over 100 µM in assay [1]; 2 µM in assay [2]; over 100 µM at Neutrophil collagenase. In the assay filed under Homo sapiens, this compound had an inhibition of 20%.

As for `CCOP(=O)(O)C(=O)NC1CCCCC1` [LITHIUM ETHYL (CYCLOHEXYLAMINO)CARBONYLPHOSPHONATE], the concentration for half-maximal inhibition (IC50) is over 100 µM at Stromelysin-1; 1.5 µM on Interstitial collagenase; over 100 µM in assay [1]; 30 µM in assay [2]; over 100 µM on Neutrophil collagenase.

Regarding `O=C(NCCc1ccccc1)P(=O)(O)O` [PHENETHYLCARBAMOYLPHOSPHONIC ACID], the IC50 at Stromelysin-1 is 90 µM; at Interstitial collagenase, 80 µM; in assay [1], over 100 µM; in assay [2], 20 µM; at Neutrophil collagenase, over 100 µM.

Take `O=C(NC1CCCCCC1)P(=O)(O)O` [(CYCLOHEPTYLAMINO)CARBONYLPHOSPHONIC ACID]: in the assay with B16-F10, 50 mg/kg produced 69% inhibition in vivo. Besides, the IC50 at Stromelysin-1 was over 100 µM; at Interstitial collagenase it was over 100 µM; in assay [1] it was over 100 µM; in assay [2] it was 4 µM; at Neutrophil collagenase, over 100 µM. The inhibition in the assay listed under Homo sapiens was determined as 45%.

Take `O=C(N1CCOCC1)P(=O)(O)O`: the IC50 on Stromelysin-1 is 1 µM; at Interstitial collagenase, 50 µM; in assay [1] it was over 100 µM; in assay [2], over 100 µM; on Neutrophil collagenase, 30 µM. In addition, in the assay with NIH3T3, the inhibition result is “inactive”.

Regarding `O=C(NC1CCCCCCC1)P(=O)(O)O` [(CYCLOOCTYLAMINO)CARBONYLPHOSPHONIC ACID], the IC50 on Stromelysin-1 was over 100 µM; on Interstitial collagenase, over 100 µM; in assay [1] it was over 100 µM; in assay [2] it was 1 µM; at Neutrophil collagenase, 4 µM. This compound also yielded an inhibition in the assay filed under Homo sapiens of 25%.

Take `CCCCN(CCCC)C(=O)P(=O)(O)O` [(DIBUTYLAMINO)CARBONYLPHOSPHONIC ACID]: the IC50 on Stromelysin-1 was 30 µM; on Interstitial collagenase, 70 µM; in assay [1] it was over 100 µM; in assay [2], 50 µM; on Neutrophil collagenase, 90 µM. In addition, the inhibition result with NIH3T3 is “inactive”.
